# Screening data as filed in PubChem.
# Redox H2O2 prof – compounds producing H2O2 with reducing agent – biochemical, NIH compound library profiling, artefact control for MLSCN library redox annotation, primary screen; AID 878; 200,000 tested, 0.03% active; DTT-dependent redox cycling H2O2, phenol red/HRP absorbance; 100% = 100 µM peroxide control, 0% = buffer; activation, % at 10 µM;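 active = activation of at least 50% relative to the plate's high and low controls in the primary single-dose screen; inactive = activation below 50%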;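 note: compound incubated with DTT at 0.8 mM final as the reducing agent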
# Diaph act CS – activates diaphorase or chemically reduces, flagging diaphorase assay artifacts; Diaphorase/resazurin coupled assay, resorufin fluorescence, 16 min; hits give high values; 1 = vehicle wells, 0 = NADH-free wells; activation factor at 20 µM; 190,000 tested, 0.005% active;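 active = diaphorase activity raised at least twofold by the compound at 20 µM; inactive = activation factor below 2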
#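 Assay system: Purified diaphorase enzyme from Clostridium kluyveri | Amount: Enzyme 0.07 U/mL final | Dosing: Compound 20 µM once, DMSO 1% | Timing: 16 min reaction at room temperature | Detection: Fluorescence, excitation 544 nm and emission 590 nm | Evaluation: Higher resorufin formation from activation or reduction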
# PfGluPho inh – PfG6PD (Plasmodium falciparum) enzyme inhibition. PfGluPho enzyme, NADPH resazurin-diaphorase fluorescence. inhibition, % at 20 µM. 350,000 tested, 0.78% active. AID 504690;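 active = inhibition reaching at least a set limit at 20 µM in the primary screen, cut at about 59% in these data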;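 note: 0% = DMSO wells with substrate and 100% = DMSO wells lacking glucose-6-phosphate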
# G6PDH counter – inhibits Leuconostoc G6PDH, flagging false hits in G6PDH-based assays | AID 1020 | 200,000 tested, 0.12% active | Purified L. mesenteroides G6PDH, diaphorase/resazurin coupled fluorescence, 45 min | inhibition, % at 5 µM
# Lmaj promast – inhibitors of Leishmania major promastigote growth; 200,000 tested, 9% active; Leishmania major promastigotes, resazurin fluorescence viability; inhibition, % at 10 µM; AID 1063;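 note: promastigotes grown with compound for 44 hours at 28 °C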
# Diaphorase inh – inhibits diaphorase or chemically oxidizes, flagging diaphorase assay artifacts; diaphorase resazurin-to-resorufin fluorescence, NADH, 16 min; bacterial (C. kluyveri) enzyme, not human; inhibition, % at 20 µM; 190,000 tested, 0.69% active; AID 1217;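 active = primary screen inhibition at 20 µM above a set limit, cut at about 50% in these data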;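 note: plate controls were DMSO with full reaction for no effect and wells lacking NADH for full effect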
#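 Test system: Clostridium kluyveri diaphorase enzyme / Quantity: diaphorase at 0.14 U/mL in enzyme working solution / Incubation: 16-min room-temperature incubation before reading / Benchmarks: NADH-free wells as positive control, DMSO-only neutral wells / Signal: resorufin fluorescence 544/590 nm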
# An asterisk follows results filed as active; x = not tested or not shown. Only a selection was taken, and hits are over-represented in it overall. Cut-off read from the data, not from the text of the source, unless noted: active = inhibition above about 50%; inactive = the rest.
SMILES,Redox H2O2 prof,Diaph act CS,PfGluPho inh,G6PDH counter,Lmaj promast,Diaphorase inh
COc1ccc(-c2csc(NC(=O)c3ccc(S(=O)(=O)N4CCc5ccccc5C4)cc3)n2)c(OC)c1,0,1,-24,1,90*,-1
COc1cccc2[nH]c3c(=O)[nH]cnc3c12,x,x,17,x,x,x
CC(=O)N1CCc2cc(Br)cc(S(=O)(=O)NCCCN3CCC(C)CC3)c21,0,0.9,-4,2,99*,13
Cc1ccc(OCC(=O)OCC(=O)Nc2ccc3c(c2)OCO3)cc1C,x,x,6,x,x,x
C=CCn1c(Cc2cccs2)nnc1SCC(=O)NCc1ccco1,0,0.8,-1,5,-9,19
CCCCn1c(SCC(=O)c2ccc(O)cc2O)nc2cc(S(N)(=O)=O)ccc21,x,x,33,x,x,x
CCN(C(=O)COC(=O)c1ccccc1Oc1ccccc1)c1c(N)n(Cc2ccccc2)c(=O)[nH]c1=O,x,x,-6,x,x,x
O=C(Nc1nccs1)c1c(O)c2cccc3c2n(c1=O)CCC3,1,0.9,x,4,96*,6
Cc1cccc(NC(=O)c2ccc([N+](=O)[O-])cc2Cl)n1,0,0.9,12,5,-3,10
Cc1[nH]c2ccccc2c1C(c1ccncc1)N1CCN(c2ccccc2F)CC1 (centres undefined),0,0.8,12,16,51*,20
CC(Oc1cc2oc(=O)c3c(c2cc1Cl)CCCC3)C(=O)NCCN1CCOCC1 (centres undefined),x,x,-6,x,x,x
O=C(COC(=O)CC(c1ccccc1)c1ccccc1)NCc1ccc(Cl)cc1,0,0.9,4,-4,69*,5
COc1cc(CN2CCC(CO)(CCOc3ccccc3)CC2)cc(OC)c1,x,x,-12,x,x,x
Cc1ccc(S(N)(=O)=O)cc1NC(=O)/C=C/c1ccc2c(c1)OCO2,0,0.7,21,11,10,26
C=CCn1c(SCC#N)nc2sc(CC)cc2c1=O,0,1,-14,10,18,2
Cn1c(CN2CCCCC2)nc2cc(NC(=O)c3cccc(Br)c3)ccc21,0,1,-24,8,98*,-2
CC1(C)CC(=O)C(C=Nc2ccc(Cl)cn2)=C(O)C1,0,1.1,10,6,-8,-14
Cc1cccc(CSc2nnc(-c3cccs3)n2Cc2ccco2)c1,-3,0.9,14,6,90*,14
CCNc1ccc(S(=O)(=O)N(C)C)cc1NCC(=O)Nc1ccc(Br)cc1F,-1,0.9,12,19,72*,13
O=S(=O)(Nc1ccc2c(c1)nc1n2CCN(Cc2ccccc2)C1)c1ccc(F)cc1,0,0.8,14,10,100*,24
Cc1ccc(S(=O)(=O)N(CC(=O)N2CCCCCC2)c2ccccc2)cc1,0,0.9,0,6,75*,8
CCC(=O)N(Cc1c(C)nn(-c2ccccc2)c1Cl)c1ccc(Cl)cc1,1,0.8,-19,13,65*,24
CCOc1ccccc1NC(C)C(=O)NC(=O)NC1CCCCC1 (centres undefined),x,x,2,x,x,x
Cc1ccc(-n2c(=O)c3c4c(sc3n3c(=S)[nH]nc23)CCC4)cc1,x,x,25,x,x,x
O=C(Nc1cnn(Cc2ccc(F)cc2)c1)C(c1ccccc1)c1ccccc1,0,0.8,13,4,51*,21
SMILES,Redox H2O2 prof,Diaph act CS,PfGluPho inh,G6PDH counter,Lmaj promast,Diaphorase inh
CC1CC(C)CN(CCCNS(=O)(=O)c2cc(Br)cc3c2N(C(=O)C2CC2)CC3)C1 (centres undefined),x,x,-23,x,x,x
O=C(NC1CC1)c1cccc(NC(=O)C2CCN(S(=O)(=O)c3ccccc3C(F)(F)F)CC2)c1,x,x,-2,x,x,x
CCSc1ncnc2c1sc1nc(-c3ccco3)c3c(c12)CC(C)(C)OC3,3,0.7,x,-9,-2,26
COc1cc(-c2cc(OC)c3c(C)oc(C)c3c(=O)c2)ccc1O,0,0.8,31,12,18,20
CC1=C(C#N)C(=O)NC1(C)O (centres undefined),x,x,4,x,x,x
S=C(NCCc1ccccc1)NCc1cccs1,x,1,-3,3,79*,0
N#Cc1c(-c2ccccc2F)cc(C2CC2)nc1SCC(=O)c1cccs1,3,0.7,-5,-4,3,26
N#Cc1c(NC(=O)C2CC(Cl)=CCC2C(=O)O)sc2c1CCCC2 (centres undefined),0,1.1,-27,14,-8,-8
CC1CCCCC1NC(=O)NC(=O)COC(=O)c1nccnc1N (centres undefined),x,x,-1,x,x,x
CNC(=S)N(CCCn1ccnc1)Cc1c(F)cccc1Cl,x,x,-14,x,x,x
CCOC(=O)c1ccc(N=C2SC(C(=O)NCCc3ccccc3)CC(=O)N2C)cc1 (centres undefined),0,0.5,3,-8,-9,54*
COc1ccccc1NS(=O)(=O)c1cc(NC(=O)Nc2ccccc2)ccc1N1CCCCC1,0,0.8,11,0,91*,23
COc1ccc(-c2csc(NC(=O)c3ccccc3NS(=O)(=O)c3ccc(F)c(F)c3)n2)cc1,0,0.5,-1,3,49,53*
Cc1cc(C)c(NC(=O)CN(C2CCCCC2)C2CCCCC2)c(C)c1,1,0.8,-14,2,96*,21
N#CCSc1ccc(-c2nc3ccccc3[nH]2)cn1,-1,0.4,23,11,0,58*
O=C1CC2(CCN(C(=O)C3CC(=O)N(c4ccc(F)cc4)C3)CC2)Oc2ccccc21 (centres undefined),x,x,-2,x,x,x
CCCn1nnnc1NCc1ccccc1C,x,x,-28,x,x,x
Oc1cccc(NC(=S)N=Nc2c(O)[nH]c3ccccc23)c1,x,x,-9,x,x,x
O=C(NCc1ccco1)C1CCN(C(=O)c2cc3sccc3n2Cc2ccc(F)cc2)CC1,3,0.8,3,-7,79*,19
Cn1c(SCC(=O)NCCN2C(=O)CSC2=O)nnc1-c1ccccc1,0,0.9,-5,2,56*,8
CCN1C(=O)[C@H]2[C@@H](c3ccc(-c4ccccc4)cc3)N3CCCC[C@@]3(C(=O)OC)[C@H]2C1=O,x,x,17,x,x,x
CCOc1cc(/C=C2\CCC/C(=C\c3cc(Cl)c(O)c(OCC)c3)C2=O)cc(Cl)c1O,6,0.8,-11,7,93*,18
Cc1cccc(OCC(O)CN2CCN(C3CCCCC3)CC2)c1 (centres undefined),-1,0.9,0,9,91*,13
CN(CCc1cnn(C)c1)Cc1cn[nH]c1-c1ccc(-c2ccccc2)cc1,0,1,1,7,90*,2
CCOc1ccc(NC(=S)N(CCc2c(C)[nH]c3ccc(C)cc23)Cc2cccnc2)cc1,1,0.8,9,17,100*,23
CC(C(O)c1ccc(O)cc1)N1CCC(Cc2ccccc2)CC1 (centres undefined),0,0.9,5,8,96*,10
C=CCn1c(SCC(=O)c2cc(C)n(C(C)COC)c2C)nc2sc(C)c(C)c2c1=O (centres undefined),2,0.9,1,-37,19,14
